IC50 and inhibition data for 15 compounds are collected here from ChEMBL document CHEMBL4033696, “Repurposing of Proton Pump Inhibitors as first identified small molecule inhibitors of endo-β-N-acetylglucosaminidase (ENGase) for the treatment of NGLY1 deficiency, a rare genetic disease” (Bioorg Med Chem Lett, 2017).

What is called IC50 is the concentration needed to halve the response being measured.

Activity calls are given as the source filed them. The rule behind the calls is not given here. Residues, ends and D or L forms follow the SMILES beside them. *: point of attachment. Cbz = O=C(OCc1ccccc1)*

One experiment addresses T1, Cytosolic endo-beta-N-acetylglucosaminidase (Homo sapiens, UniProt Q8NFI3).
T1 sequence (Q8NFI3 whole entry): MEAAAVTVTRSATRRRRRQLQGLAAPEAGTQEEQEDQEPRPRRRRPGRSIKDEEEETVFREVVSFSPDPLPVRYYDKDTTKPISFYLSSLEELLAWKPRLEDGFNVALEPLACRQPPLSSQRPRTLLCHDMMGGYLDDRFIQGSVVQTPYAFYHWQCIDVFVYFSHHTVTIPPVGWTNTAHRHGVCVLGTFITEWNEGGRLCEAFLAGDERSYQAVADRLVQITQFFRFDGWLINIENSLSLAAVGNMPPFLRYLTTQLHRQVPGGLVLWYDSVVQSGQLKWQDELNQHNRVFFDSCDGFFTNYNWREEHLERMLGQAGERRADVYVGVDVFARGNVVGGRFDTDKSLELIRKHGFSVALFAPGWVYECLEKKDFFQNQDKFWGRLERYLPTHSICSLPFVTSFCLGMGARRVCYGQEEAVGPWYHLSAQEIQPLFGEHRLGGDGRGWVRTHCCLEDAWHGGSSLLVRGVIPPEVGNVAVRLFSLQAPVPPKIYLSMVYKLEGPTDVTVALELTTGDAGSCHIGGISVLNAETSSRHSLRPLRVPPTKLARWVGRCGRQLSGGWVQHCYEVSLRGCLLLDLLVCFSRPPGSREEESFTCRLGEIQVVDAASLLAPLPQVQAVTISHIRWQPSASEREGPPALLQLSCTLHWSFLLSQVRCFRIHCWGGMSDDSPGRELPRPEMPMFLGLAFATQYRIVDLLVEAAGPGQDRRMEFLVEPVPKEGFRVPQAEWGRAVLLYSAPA
The experiment can be described thus: (§1) Inhibition of recombinant human C-MYC/DDK-tagged ENGase expressed in HEK293T cells using heat inactivated bovine ribonuclease B as substrate pretreated for 15 mins followed by substrate addition after 90 mins by SDS-PAGE analysis. The arrangement: species or system HEK-293T.
Conditions: not given
An outline of the steps:
(§2)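 Electrophoretic mobility shift assay: recombinant human ENGase with ribonuclease B and inhibitor at various concentrations, heat-inactivated, run on 12% SDS-PAGE, Coomassie R-250 staining, band densitometry. IC50 came either from 8-dose curves in three independent experiments or was estimated from four concentrations in two independent experiments.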
For the compound `Cc1c(OCC(F)(F)F)ccnc1C[S+]([O-])c1nc2ccccc2[nH]1` (stereo not given) [LANSOPRAZOLE], the IC50 worked out at 24.4 µM.

`COCCCOc1ccnc(C[S+]([O-])c2nc3ccccc3[nH]2)c1C` (stereo not given) [RABEPRAZOLE]: the IC50 worked out at 4.47 µM.

Regarding `COc1ccc2[nH]c([S+]([O-])Cc3ncc(C)c(OC)c3C)nc2c1` (stereo not given) [OMEPRAZOLE], the IC50 was determined as 25 µM.

In the case of `COc1ccc2[nH]c([S+]([O-])Cc3ncc(C)c(OC)c3C)nc2n1` (stereo not given) [TENATOPRAZOLE], the concentration for half-maximal inhibition (IC50) is 20 µM.

Take `Cc1c(OCC(F)(F)F)ccnc1C[S@@+]([O-])c1nc2ccccc2[nH]1` [DEXLANSOPRAZOLE]: the 50% inhibitory concentration (IC50) was found to be 25 µM.

The next experiment addresses T2, Cytosolic endo-beta-N-acetylglucosaminidase (Homo sapiens) (UniProt Q8NFI3).
T2 sequence (whole entry): T1 sequence (Q8NFI3 whole entry)
Described as §1. The following applies: HEK-293T. An outline of the steps:
as §2
`COc1ccnc(C[S+]([O-])c2nc3cc(OC(F)F)ccc3[nH]2)c1OC` (stereo not given): the inhibition result is “inactive”.

`COc1ccc2[nH]c([S@@+]([O-])Cc3ncc(C)c(OC)c3C)nc2c1`: the inhibition result was “inactive”.

The target in a further experiment is T2, Cytosolic endo-beta-N-acetylglucosaminidase (Homo sapiens). Description: Inhibition of recombinant human C-MYC/DDK-tagged ENGase expressed in HEK293T cells at 100 uM using heat inactivated bovine ribonuclease B as substrate pretreated for 15 mins followed by substrate addition after 90 mins by SDS-PAGE analysis. Particulars: HEK-293T. An outline of the steps:
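Recombinant human ENGase incubated with ribonuclease B substrate and test compound at 100 μM as a single-concentration screen. Reactions were then heat-inactivated and resolved on 12% SDS-PAGE as an electrophoretic mobility shift assay. Bands were stained with Coomassie blue R-250 and quantified by densitometry.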
For the compound `N=C(N)NC(=O)Cc1c(Cl)cccc1Cl`, the inhibition entry is “inactive”.

In the case of `CN1CCc2nc(C(=O)N[C@@H]3C[C@@H](C(=O)N(C)C)CC[C@@H]3NC(=O)C(=O)Nc3ccc(Cl)cn3)sc2C1`, the inhibition result was “inactive”.

Take `CNCC[C@@H](Oc1ccccc1C)c1ccccc1`: the inhibition result was “inactive”.

Regarding `CCNC1=N[C@H]2[C@H](O)[C@@H](O)[C@H](CO)O[C@H]2S1`, the inhibition entry was “inactive”.

For the compound `CC(=O)Nc1nnc(S(N)(=O)=O)s1`, the inhibition result is “inactive”.

`CC(C)C[C@@H](C=O)NC(=O)[C@H](CC(C)C)NC(=O)[C@H](CC(C)C)NC(=O)OCc1ccccc1` (Cbz-Leu-Leu-Leu-aldehyde): the inhibition entry was “inactive”.

Turning to `CC(C)C[C@H](NC(=O)CNC(=O)c1cc(Cl)ccc1Cl)B(O)O`, the inhibition entry was “inactive”.

With `Clc1cccc(Cl)c1NC1=NCCN1`, the inhibition entry is “inactive”.
